Experimental data published in ChEMBL document CHEMBL1141492, “Potent, exceptionally selective, orally bioavailable inhibitors of TNF-alpha Converting Enzyme (TACE): novel 2-substituted-1H-benzo[d]imidazol-1-yl)methyl)benzamide P1' substituents” (Bioorg Med Chem Lett, 2008).

How the values were obtained:
[1] = target: Disintegrin and metalloproteinase domain-containing protein 17 (Sus scrofa, UniProt O77636); test: Inhibition of semi purified pig TACE
Blood = test: Reduction of LPS-induced TNFalpha in human whole blood; format: functional, tissue-based
How it was run: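 LPS-induced TNF-α production in human whole blood; suppression of TNF-α measured.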

[2] = target: 72 kDa type IV collagenase (Homo sapiens, UniProt P08253); test: Inhibition of MMP2
Chain of 72 kDa type IV collagenase (P08253 whole entry): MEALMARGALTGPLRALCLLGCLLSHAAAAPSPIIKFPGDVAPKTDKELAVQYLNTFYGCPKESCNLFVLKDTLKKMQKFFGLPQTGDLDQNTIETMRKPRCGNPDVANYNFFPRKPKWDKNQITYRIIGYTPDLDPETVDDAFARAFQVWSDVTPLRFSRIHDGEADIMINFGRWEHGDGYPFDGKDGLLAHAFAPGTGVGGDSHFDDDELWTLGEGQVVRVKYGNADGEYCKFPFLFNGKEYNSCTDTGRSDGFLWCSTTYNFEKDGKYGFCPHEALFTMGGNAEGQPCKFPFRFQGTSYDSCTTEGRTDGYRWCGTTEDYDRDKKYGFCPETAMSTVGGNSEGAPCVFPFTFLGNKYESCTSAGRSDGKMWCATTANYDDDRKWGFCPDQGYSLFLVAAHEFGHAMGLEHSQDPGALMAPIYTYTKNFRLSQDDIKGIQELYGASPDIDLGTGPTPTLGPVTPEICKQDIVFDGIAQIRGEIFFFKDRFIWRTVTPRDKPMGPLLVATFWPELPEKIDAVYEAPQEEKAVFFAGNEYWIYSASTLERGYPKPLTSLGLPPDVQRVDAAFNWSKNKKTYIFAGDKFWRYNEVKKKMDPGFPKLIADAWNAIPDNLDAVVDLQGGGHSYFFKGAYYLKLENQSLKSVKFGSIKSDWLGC

[3] = target: Matrix metalloproteinase-9 (Homo sapiens, UniProt P14780); test: Inhibition of MMP9
Chain of Matrix metalloproteinase-9 (P14780 whole entry): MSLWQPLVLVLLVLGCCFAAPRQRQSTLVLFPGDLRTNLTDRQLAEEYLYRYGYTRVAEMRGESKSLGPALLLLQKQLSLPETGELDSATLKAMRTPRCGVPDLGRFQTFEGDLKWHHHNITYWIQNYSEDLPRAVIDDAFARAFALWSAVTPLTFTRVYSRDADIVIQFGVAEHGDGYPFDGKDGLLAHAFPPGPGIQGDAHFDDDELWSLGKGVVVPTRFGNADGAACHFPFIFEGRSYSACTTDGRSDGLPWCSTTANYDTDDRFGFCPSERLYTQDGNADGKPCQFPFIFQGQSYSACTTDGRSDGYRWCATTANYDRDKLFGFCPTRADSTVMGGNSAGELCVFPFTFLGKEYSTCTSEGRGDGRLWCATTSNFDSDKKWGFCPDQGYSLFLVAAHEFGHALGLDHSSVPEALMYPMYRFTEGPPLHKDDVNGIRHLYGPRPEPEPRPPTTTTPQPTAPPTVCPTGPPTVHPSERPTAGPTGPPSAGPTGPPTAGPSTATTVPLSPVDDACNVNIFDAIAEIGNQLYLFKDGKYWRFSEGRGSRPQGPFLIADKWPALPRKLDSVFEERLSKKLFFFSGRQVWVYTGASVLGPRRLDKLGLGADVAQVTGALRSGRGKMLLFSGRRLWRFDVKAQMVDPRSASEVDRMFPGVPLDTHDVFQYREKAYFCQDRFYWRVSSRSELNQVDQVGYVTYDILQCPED

Interstitial collagenase = target: T1, Interstitial collagenase (Homo sapiens, UniProt P03956); test: Inhibition of MMP1
T1 sequence (P03956 whole entry): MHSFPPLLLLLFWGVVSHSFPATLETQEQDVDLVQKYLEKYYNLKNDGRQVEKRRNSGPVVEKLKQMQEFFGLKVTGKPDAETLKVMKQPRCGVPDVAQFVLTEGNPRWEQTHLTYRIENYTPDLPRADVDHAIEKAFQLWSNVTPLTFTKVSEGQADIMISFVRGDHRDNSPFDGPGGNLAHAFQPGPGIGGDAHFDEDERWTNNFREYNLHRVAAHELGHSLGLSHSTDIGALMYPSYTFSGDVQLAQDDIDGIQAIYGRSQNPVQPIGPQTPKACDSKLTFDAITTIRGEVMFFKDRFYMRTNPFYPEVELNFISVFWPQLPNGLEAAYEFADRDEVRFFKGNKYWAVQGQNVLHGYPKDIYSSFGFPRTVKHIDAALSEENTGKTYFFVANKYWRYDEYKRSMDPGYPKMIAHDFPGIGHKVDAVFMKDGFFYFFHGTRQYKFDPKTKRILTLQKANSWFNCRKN

[4] = Apparent permeability across human Caco-2 cells; format: ADME, cell-based
How it was run: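 Apparent permeability measured across Caco-2 cell monolayers in the apical-to-basolateral (A→B) direction.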

[5] = Oral bioavailability in Sprague-Dawley rat at 8.0 mg/kg; format: ADME, organism-based; settings: in vivo
How it was run: (§1)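 Discrete or cassette (n-in-1) dosing, given intravenously and orally. Sprague–Dawley rats received 5.0 mg/kg iv and 8.0 mg/kg po; beagle dogs received 2.0 mg/kg iv and 8.0 mg/kg po. Three animals per dosing group; averaged values reported. AUC is reported in nM h.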

[6] = Clearance in Sprague-Dawley rat at 5.0 mg/kg, iv; format: ADME, organism-based; set-up: dose 5 mg/kg, route intravenous; settings: in vivo; how it was run: as §1
[7] = target: Matrix metalloproteinase-16 (Homo sapiens, UniProt P51512); test: Inhibition of MMP16
Chain of Matrix metalloproteinase-16 (P51512 whole entry): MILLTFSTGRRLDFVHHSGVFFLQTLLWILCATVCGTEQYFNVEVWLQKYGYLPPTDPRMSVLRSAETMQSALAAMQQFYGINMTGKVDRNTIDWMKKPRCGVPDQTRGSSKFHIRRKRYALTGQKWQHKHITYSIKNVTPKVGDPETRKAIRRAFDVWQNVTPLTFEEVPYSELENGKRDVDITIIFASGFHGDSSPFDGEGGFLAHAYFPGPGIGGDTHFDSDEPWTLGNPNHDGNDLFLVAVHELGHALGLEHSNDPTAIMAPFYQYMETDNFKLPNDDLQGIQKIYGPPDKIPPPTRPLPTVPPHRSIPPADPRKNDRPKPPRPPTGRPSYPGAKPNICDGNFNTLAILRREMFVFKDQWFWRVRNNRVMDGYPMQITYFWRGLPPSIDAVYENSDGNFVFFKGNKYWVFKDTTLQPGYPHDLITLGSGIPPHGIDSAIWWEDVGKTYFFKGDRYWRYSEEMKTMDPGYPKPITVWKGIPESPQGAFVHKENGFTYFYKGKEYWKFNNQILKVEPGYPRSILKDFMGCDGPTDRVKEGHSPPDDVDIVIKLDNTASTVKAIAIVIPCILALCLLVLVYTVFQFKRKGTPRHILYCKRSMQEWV

Stromelysin-1 = Stromelysin-1 (Homo sapiens, UniProt P08254); test: Inhibition of MMP3
Chain of Stromelysin-1 (P08254 whole entry): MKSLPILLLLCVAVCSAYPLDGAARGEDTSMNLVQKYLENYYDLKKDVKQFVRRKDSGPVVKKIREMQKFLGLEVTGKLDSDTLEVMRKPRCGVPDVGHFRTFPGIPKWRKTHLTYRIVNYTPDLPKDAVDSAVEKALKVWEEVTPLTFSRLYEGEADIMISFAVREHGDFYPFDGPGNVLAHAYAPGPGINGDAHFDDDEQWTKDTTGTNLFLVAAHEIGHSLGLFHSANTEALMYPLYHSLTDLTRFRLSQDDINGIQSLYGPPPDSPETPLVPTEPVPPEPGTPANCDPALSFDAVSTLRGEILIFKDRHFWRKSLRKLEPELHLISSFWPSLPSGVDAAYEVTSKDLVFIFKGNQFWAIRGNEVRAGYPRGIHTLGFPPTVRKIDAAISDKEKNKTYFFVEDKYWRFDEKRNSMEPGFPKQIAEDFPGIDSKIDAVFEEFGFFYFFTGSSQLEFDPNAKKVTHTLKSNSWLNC

Collagenase 3 = Collagenase 3 (Homo sapiens, UniProt P45452); test: Inhibition of MMP13
[8] = target: Matrix metalloproteinase-15 (Homo sapiens, UniProt P51511); test: Inhibition of MMP15
Chain of Matrix metalloproteinase-15 (P51511 whole entry): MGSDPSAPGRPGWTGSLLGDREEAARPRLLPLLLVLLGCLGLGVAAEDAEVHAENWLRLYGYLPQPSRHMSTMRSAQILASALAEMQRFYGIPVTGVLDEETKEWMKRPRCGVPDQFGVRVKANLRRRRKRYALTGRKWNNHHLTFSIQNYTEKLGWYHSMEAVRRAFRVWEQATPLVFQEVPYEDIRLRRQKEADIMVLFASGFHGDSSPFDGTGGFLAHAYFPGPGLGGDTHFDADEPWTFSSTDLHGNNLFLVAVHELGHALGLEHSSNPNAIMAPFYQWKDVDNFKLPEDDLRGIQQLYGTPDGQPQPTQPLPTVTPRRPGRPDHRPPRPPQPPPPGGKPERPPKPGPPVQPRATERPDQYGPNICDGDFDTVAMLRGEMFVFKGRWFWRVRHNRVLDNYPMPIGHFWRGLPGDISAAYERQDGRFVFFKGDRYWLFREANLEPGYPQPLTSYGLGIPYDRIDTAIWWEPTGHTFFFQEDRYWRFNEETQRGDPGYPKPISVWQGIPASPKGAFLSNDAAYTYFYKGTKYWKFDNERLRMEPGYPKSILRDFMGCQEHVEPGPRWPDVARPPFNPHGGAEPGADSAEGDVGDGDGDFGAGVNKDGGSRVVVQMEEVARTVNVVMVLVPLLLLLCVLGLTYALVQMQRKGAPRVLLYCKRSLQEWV
How it was run: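 Ki values against each MMP, each from a single determination.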

Stromelysin-2 = Stromelysin-2 (Homo sapiens, UniProt P09238); test: Inhibition of MMP10
Chain of Stromelysin-2 (P09238 whole entry): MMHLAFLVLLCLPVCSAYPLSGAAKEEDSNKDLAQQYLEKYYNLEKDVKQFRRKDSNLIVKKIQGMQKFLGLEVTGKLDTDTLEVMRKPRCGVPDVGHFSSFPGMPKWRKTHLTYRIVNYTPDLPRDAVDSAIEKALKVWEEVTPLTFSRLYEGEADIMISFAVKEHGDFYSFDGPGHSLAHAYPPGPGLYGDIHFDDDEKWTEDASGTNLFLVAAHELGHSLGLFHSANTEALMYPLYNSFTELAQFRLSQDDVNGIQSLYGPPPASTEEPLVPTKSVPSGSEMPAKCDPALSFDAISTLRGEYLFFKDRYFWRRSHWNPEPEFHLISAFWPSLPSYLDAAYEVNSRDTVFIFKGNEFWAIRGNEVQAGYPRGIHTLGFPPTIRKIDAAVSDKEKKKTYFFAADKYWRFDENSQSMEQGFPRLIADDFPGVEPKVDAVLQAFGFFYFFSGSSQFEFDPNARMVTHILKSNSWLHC
How it was run: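 MMP Ki values come from a single determination.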

[9] = target: Matrix metalloproteinase-14 (Homo sapiens, UniProt P50281); test: Inhibition of MMP14
Matrilysin = target: T2, Matrilysin (Homo sapiens, UniProt P09237); test: Inhibition of MMP7
T2 sequence (P09237 whole entry): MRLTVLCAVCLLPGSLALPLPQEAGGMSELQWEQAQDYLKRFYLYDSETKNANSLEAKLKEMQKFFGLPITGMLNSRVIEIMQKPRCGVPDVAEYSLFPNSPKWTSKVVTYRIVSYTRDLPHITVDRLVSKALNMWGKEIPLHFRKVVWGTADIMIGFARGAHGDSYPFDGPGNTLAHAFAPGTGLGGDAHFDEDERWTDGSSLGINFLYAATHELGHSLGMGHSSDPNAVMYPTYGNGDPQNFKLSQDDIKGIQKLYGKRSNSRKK

Neutrophil collagenase = Neutrophil collagenase (Homo sapiens, UniProt P22894); test: Inhibition of MMP8
Chain of Neutrophil collagenase (P22894 whole entry): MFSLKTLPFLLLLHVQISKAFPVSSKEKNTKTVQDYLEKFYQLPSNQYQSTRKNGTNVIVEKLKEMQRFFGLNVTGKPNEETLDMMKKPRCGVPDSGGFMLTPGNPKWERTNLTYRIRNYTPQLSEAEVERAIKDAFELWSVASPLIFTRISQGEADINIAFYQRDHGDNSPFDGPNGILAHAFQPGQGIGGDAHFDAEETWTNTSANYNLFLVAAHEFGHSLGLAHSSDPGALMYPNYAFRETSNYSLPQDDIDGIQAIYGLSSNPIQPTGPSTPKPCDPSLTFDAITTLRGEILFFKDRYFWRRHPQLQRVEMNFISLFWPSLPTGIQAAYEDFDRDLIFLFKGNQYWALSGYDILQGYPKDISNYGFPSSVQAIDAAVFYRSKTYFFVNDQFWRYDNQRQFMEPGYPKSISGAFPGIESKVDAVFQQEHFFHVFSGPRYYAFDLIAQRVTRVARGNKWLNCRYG

Chain of Disintegrin and metalloproteinase domain-containing protein 17 (O77636 whole entry, the tested form may be a part): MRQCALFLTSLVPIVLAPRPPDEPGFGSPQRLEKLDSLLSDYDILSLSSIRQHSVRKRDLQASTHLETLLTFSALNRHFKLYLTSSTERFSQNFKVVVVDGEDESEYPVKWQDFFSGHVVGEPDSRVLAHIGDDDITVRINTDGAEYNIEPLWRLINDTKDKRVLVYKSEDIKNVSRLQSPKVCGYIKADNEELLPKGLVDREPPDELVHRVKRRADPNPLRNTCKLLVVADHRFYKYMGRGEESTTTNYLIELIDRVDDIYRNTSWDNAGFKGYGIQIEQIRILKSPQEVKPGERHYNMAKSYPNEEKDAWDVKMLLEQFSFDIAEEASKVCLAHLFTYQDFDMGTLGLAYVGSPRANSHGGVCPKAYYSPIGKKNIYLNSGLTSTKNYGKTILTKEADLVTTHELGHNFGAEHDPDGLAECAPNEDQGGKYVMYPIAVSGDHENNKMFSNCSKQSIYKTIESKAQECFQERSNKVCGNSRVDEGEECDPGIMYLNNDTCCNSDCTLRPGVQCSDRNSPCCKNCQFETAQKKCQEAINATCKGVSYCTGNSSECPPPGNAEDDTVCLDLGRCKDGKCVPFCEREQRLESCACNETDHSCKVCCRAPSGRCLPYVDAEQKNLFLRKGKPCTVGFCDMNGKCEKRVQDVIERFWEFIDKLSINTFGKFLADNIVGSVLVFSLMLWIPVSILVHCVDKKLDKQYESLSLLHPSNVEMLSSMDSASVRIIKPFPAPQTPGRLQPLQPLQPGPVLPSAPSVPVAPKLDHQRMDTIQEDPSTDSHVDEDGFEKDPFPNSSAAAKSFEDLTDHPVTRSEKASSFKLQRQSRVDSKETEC

SMILES | IC50 [1] | IC50 (Blood) | Ki [2] | Ki [3] | Ki (Interstitial collagenase) | Papp [4] | bioavailability [5] | clearance [6] | Ki [7] | Ki (Stromelysin-1) | Ki (Collagenase 3) | Ki [8] | IC50 (Stromelysin-2) | Ki [9] | Ki (Matrilysin) | Ki (Neutrophil collagenase)
CSc1nc2ccccc2n1Cc1ccc([C@]2(N)CCN([C@H](CC(C)C)C(=O)NO)C2=O)cc1 | 6.2 nM | 316 nM | 302 nM | 934 nM | > 4950 nM | – | – | – | – | – | – | – | – | – | – | –
Cc1nc2ccccc2n1Cc1ccc(C(=O)N[C@@H]2CNC[C@@H]2C(=O)NO)cc1 | 2.6 nM | 56 nM | > 2130 nM | > 2130 nM | > 2130 nM | 0.1 ×10⁻⁶ cm/s | – | – | – | – | – | – | – | – | – | –
CC(C)c1nc2ccccc2n1Cc1ccc(C(=O)N[C@@H]2CNC[C@@H]2C(=O)NO)cc1 | 1.6 nM | 64 nM | > 2130 nM | > 2130 nM | > 2130 nM | 0.1 ×10⁻⁶ cm/s | – | – | – | – | – | – | – | – | – | –
O=C(N[C@@H]1CCC[C@@H]1C(=O)NO)c1ccc(Cn2c(C3CC3)nc3ccccc32)cc1 | 2.7 nM | 54 nM | > 3330 nM | > 2130 nM | > 4950 nM | 2 ×10⁻⁶ cm/s | 22% | 25 mL/min/kg | – | – | – | – | – | – | – | –
C#CCN1C[C@H](C(=O)NO)[C@H](NC(=O)c2ccc(Cn3c(C(C)C)nc4ccccc43)cc2)C1 | 1.8 nM | 137 nM | > 3330 nM | > 2130 nM | > 4950 nM | 0.1 ×10⁻⁶ cm/s | 3% | 155 mL/min/kg | – | – | – | – | – | – | – | –
C#CCN1C[C@H](C(=O)NO)[C@H](NC(=O)c2ccc(Cn3c(C(C)(C)C)nc4ccccc43)cc2)C1 | 2.3 nM | 317 nM | > 3330 nM | > 2130 nM | > 4950 nM | 0.4 ×10⁻⁶ cm/s | 8% | 113 mL/min/kg | – | – | – | – | – | – | – | –
O=C(N[C@@H]1C[C@@]2(CCCO2)C[C@@H]1C(=O)NO)c1ccc(Cn2c(C3CC3)nc3ccccc32)cc1 | 1.3 nM | 42 nM | > 3330 nM | > 2130 nM | > 4950 nM | 0.1 ×10⁻⁶ cm/s | 14% | 23.3 mL/min/kg | – | – | – | – | – | – | – | –
CC(C)(F)c1nc2ccccc2n1Cc1ccc(C(=O)N[C@@H]2C[C@@]3(CCCO3)C[C@@H]2C(=O)NO)cc1 | < 1 nM | 140 nM | > 3330 nM | > 2130 nM | > 4950 nM | 2.4 ×10⁻⁶ cm/s | 33% | 40 mL/min/kg | – | – | – | – | – | – | – | –
CC(C)(F)c1nc2ccccc2n1Cc1ccc(C(=O)N[C@@H]2CCOC[C@@H]2C(=O)NO)cc1 | 2.2 nM | 153 nM | > 3330 nM | > 2130 nM | > 4950 nM | 0.3 ×10⁻⁶ cm/s | 36% | 31.7 mL/min/kg | – | – | – | – | – | – | – | –
CC(F)(F)c1nc2ccccc2n1Cc1ccc(C(=O)N[C@@H]2CCOC[C@@H]2C(=O)NO)cc1 | 2.6 nM | 188 nM | > 3330 nM | > 2130 nM | > 4950 nM | 0.7 ×10⁻⁶ cm/s | 55% | 20 mL/min/kg | – | – | – | – | – | – | – | –
O=C(N[C@@H]1COC[C@@H]1C(=O)NO)c1ccc(Cn2c(C(F)(F)F)nc3ccccc32)cc1 | 1 nM | 102 nM | > 3330 nM | > 2130 nM | > 4950 nM | 0.1 ×10⁻⁶ cm/s | 20% | 53.3 mL/min/kg | – | – | – | – | – | – | – | –
CSc1nc2ccccc2n1Cc1ccc(C(=O)N[C@@H]2CNC[C@@H]2C(=O)NO)cc1 | 1.6 nM | 34 nM | > 2130 nM | > 2130 nM | > 2130 nM | 0.2 ×10⁻⁶ cm/s | – | – | – | – | – | – | – | – | – | –
CSc1nc2ccccc2n1Cc1ccc(C(=O)N[C@@H]2CN(C(=O)OC(C)(C)C)C[C@@H]2C(=O)NO)cc1 | < 1 nM | 62 nM | > 2130 nM | > 2130 nM | > 2130 nM | 0.2 ×10⁻⁶ cm/s | – | – | > 5450 nM | > 4500 nM | > 5030 nM | > 7090 nM | > 10000 nM | > 5290 nM | 4080 nM | –
Cc1nc2ccccc2n1Cc1ccc(C(=O)N[C@@H]2CN(C(=O)OC(C)(C)C)C[C@@H]2C(=O)NO)cc1 | 1 nM | 92 nM | > 2130 nM | > 2130 nM | > 2130 nM | 0.1 ×10⁻⁶ cm/s | – | – | > 5550 nM | 2610 nM | > 5030 nM | > 7090 nM | 1600 nM | > 5290 nM | 5860 nM | –
CC(C)c1nc2ccccc2n1Cc1ccc(C(=O)N[C@@H]2CCOC[C@@H]2C(=O)NO)cc1 | 1.6 nM | 105 nM | > 3330 nM | > 2130 nM | > 4950 nM | 0.5 ×10⁻⁶ cm/s | 8% | 63.3 mL/min/kg | – | – | – | – | – | – | – | –
CC(C)c1nc2ccccc2n1Cc1ccc(C(=O)N[C@@H]2C[C@@]3(CCCO3)C[C@@H]2C(=O)NO)cc1 | 1.1 nM | 69 nM | > 3330 nM | > 2130 nM | > 4950 nM | 0.1 ×10⁻⁶ cm/s | 22% | 115 mL/min/kg | – | – | – | – | – | – | – | –
CC(C)c1nc2ccccc2n1Cc1ccc(C(=O)N[C@@H]2CCC[C@@H]2C(=O)NO)cc1 | 1 nM | 65 nM | > 3330 nM | > 2130 nM | > 4950 nM | 0.1 ×10⁻⁶ cm/s | 8% | 50 mL/min/kg | – | – | – | – | – | – | – | –
CC(C)(C)c1nc2ccccc2n1Cc1ccc(C(=O)N[C@@H]2C[C@@]3(CCCO3)C[C@@H]2C(=O)NO)cc1 | 2 nM | 252 nM | > 3330 nM | > 2130 nM | > 4950 nM | 1.4 ×10⁻⁶ cm/s | 29% | 48.3 mL/min/kg | – | – | – | – | – | – | – | –
CC(C)c1nc2ccccc2n1Cc1ccc(C(=O)N[C@@H]2CN(C(=O)OC(C)(C)C)C[C@@H]2C(=O)NO)cc1 | 1 nM | 70 nM | > 2130 nM | > 2130 nM | > 2130 nM | 0.2 ×10⁻⁶ cm/s | – | – | > 5550 nM | 3920 nM | > 5030 nM | > 7090 nM | 4600 nM | > 5290 nM | 3500 nM | > 3060 nM
